Test results taken from ChEMBL document CHEMBL1667760, “Synthesis and biological evaluation of 3,5-diaryl isoxazoline/isoxazole linked 2,3-dihydroquinazolinone hybrids as anticancer agents” (2011).
Counter-ions that a name gives are not always drawn. The source made the active and inactive calls. No cut-off for these calls is given here.

Legend:
A2780 = assay: Cytotoxicity against human A2780 cells after 48 hrs by sulforhodamine B assay; assay type: functional; conditions: A2780, 48 h
How it was run: (§1)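 Cells were grown in RPMI 1640 with 10% FBS and 2 mM L-glutamine, plated at densities set by doubling time, and pre-incubated 24 h at 37 °C, 5% CO2. Drugs were tested at 0.1, 1, 10 and 100 µM in triplicate wells for 48 h continuous exposure. Cells were fixed with 10% TCA (final) and stained with 0.4% SRB. A540 was read against a 690 nm reference, and percent growth was calculated relative to control. Experiments were repeated three times.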

A549 = assay: Cytotoxicity against human A549 cells after 48 hrs by sulforhodamine B assay; assay type: functional; conditions: A549, 48 h, read-out: GI50; how it was run: as §1
PC-3 = assay: Cytotoxicity against human PC3 cells after 48 hrs by sulforhodamine B assay; assay type: functional; conditions: PC-3, 48 h, read-out: GI50; how it was run: as §1
KB = assay: Cytotoxicity against human KB cells after 48 hrs by sulforhodamine B assay; assay type: functional; how it was run: as §1
OVCAR-8 = assay: Cytotoxicity against human OVCAR8 cells after 48 hrs by sulforhodamine B assay; assay type: functional; conditions: OVCAR-8, 48 h, read-out: GI50
How it was run: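 Run by the NCI 60-cell-line screen. A one-dose pre-test was done first, followed by the main test over a 5-log dose range (10^-4 to 10^-8 M). Results are reported as log molar GI50 (50% net growth inhibition), TGI (total growth inhibition) and LC50 (50% net cell death), with mean-graph midpoints across all lines.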

MCF7 [1] = assay: Cell cycle arrest in human MCF7 cells assessed as accumulation at G0 phase at 5 uM after 24 hrs using propidium iodide staining by flow cytometry relative to control; assay type: functional
How it was run: (§2)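 MCF-7 cells were seeded at 5×10^5 per 60 mm dish and grown 24 h. They were then exposed to 5 uM compound for a further 24 h, with untreated control cells alongside. Cells were trypsinised, fixed in ice-cold 70% ethanol (4 °C, 30 min), treated with 1 mg/ml RNase A (37 °C, 30 min) and stained with propidium iodide/citrate/Triton solution. DNA content was read by flow cytometry on 20,000 events.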

MCF7 [2] = assay: Cell cycle arrest in human MCF7 cells assessed as accumulation at G1 phase at 5 uM after 24 hrs using propidium iodide staining by flow cytometry relative to control; assay type: functional; how it was run: as §2
MCF7 [3] = assay: Cell cycle arrest in human MCF7 cells assessed as accumulation at G2/M phase at 5 uM after 24 hrs using propidium iodide staining by flow cytometry relative to control; assay type: functional; how it was run: as §2
MCF7 [4] = assay: Cell cycle arrest in human MCF7 cells assessed as accumulation at S phase at 5 uM after 24 hrs using propidium iodide staining by flow cytometry relative to control; assay type: functional; how it was run: as §2
MCF7 [5] = assay: Induction of apoptosis in human MCF7 cells assessed as increase of cleaved PARP level at 5 uM after 24 hrs by Western blotting; assay type: functional, cell-based
How it was run: (§3)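 MCF-7 cells, kept in DMEM with 10% fetal calf serum at 37 °C under 5% CO2, treated 24 h. Lysis in ice-cold RIPA with protease inhibitors; Bradford quantitation; 30 µg protein per lane on 12% SDS-PAGE, then PVDF. Primary antibodies (1:500) at 4 °C overnight; HRP secondary (1:2000); chemiluminescence detection; β-actin loading control.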

MCF7 [6] = assay: Reduction of cyclin A expression in human MCF7 cells at 5 uM after 24 hrs by Western blotting; assay type: functional, cell-based; how it was run: as §3
Tubulin (Homo sapiens) = Tubulin (Homo sapiens) (UniProt P68371+Q9H4B7+P0DPH7+P68366+Q13509+Q71U36+P04350+Q3ZCM7+P07437+P68363+Q9BQE3+Q6PEY2+Q13885+Q9BVA1+Q9BUF5); conditions: MCF7, 2.5 uM
MCF7 [7] = assay: Induction of apoptosis in human MCF7 cells assessed as nuclear fragmentation at 2.5 uM after 48 hrs by DAPI staining; assay type: functional, cell-based
How it was run: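 MCF-7 cells grown on glass coverslips and incubated 48 h with or without compound. Fixed in 3% paraformaldehyde/0.02% glutaraldehyde in PBS, stained with DAPI, and nuclear morphology examined by fluorescence microscopy.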

SMILES | GI50 (A2780) | GI50 (A549) | GI50 (PC-3) | GI50 (KB) | GI50 (OVCAR-8) | Activity (MCF7 [1]) | Activity (MCF7 [2]) | Activity (MCF7 [3]) | Activity (MCF7 [4]) | Activity (MCF7 [5]) | Activity (MCF7 [6]) | inhibition (Tubulin (Homo sapiens)) | Activity (MCF7 [7])
COc1cc(C2NC(=O)c3ccccc3N2)ccc1OCCCCOc1c(OC)cc(C2=NOC(c3cc(OC)c(OC)c(OC)c3)C2)cc1OC (stereo unspecified) | > 100 µM | 14 µM | 0.46 µM | 21 µM | 0.3 µM |  |  |  |  |  |  |  | 
COc1cc(C2NC(=O)c3ccccc3N2)ccc1OCCCCCOc1cc(C2CC(c3cc(OC)c(OC)c(OC)c3)=NO2)ccc1OC (stereo unspecified) | > 100 µM | 0.16 µM | 2.4 µM | 27 µM | 0.14 µM |  |  |  |  |  |  |  | 
COc1cc(C2NC(=O)c3ccccc3N2)ccc1OCCCOc1c(OC)cc(C2=NOC(c3cc(OC)c(OC)c(OC)c3)C2)cc1OC (stereo unspecified) | > 100 µM | 20 µM | 0.52 µM | 22 µM | 0.28 µM |  |  |  |  |  |  |  | 
COc1cc(C2NC(=O)c3ccccc3N2)ccc1OCCCOc1cc(C2CC(c3cc(OC)c(OC)c(OC)c3)=NO2)ccc1OC (stereo unspecified) | 26 µM | 0.17 µM | 2.5 µM | 28 µM | 0.17 µM |  |  |  |  |  |  |  | 
COc1cc(C2NC(=O)c3ccccc3N2)ccc1OCCCCCBr (stereo unspecified) |  |  |  |  |  | 1.61% | 69% | 16.64% | 12.75% |  |  |  | 
COc1ccc(/C=C\c2cc(OC)c(OC)c(OC)c2)cc1O [COMBRETASTATIN A4] |  |  |  |  |  | 2.53% | 16.05% | 65.5% | 15.92% | Active | Active |  | 
COC(=O)Nc1nc2cc(C(=O)c3cccs3)ccc2[nH]1 |  |  |  |  |  |  |  |  |  |  |  | Active | Active
COc1cc(C2=NOC(c3cc(OC)c(OC)c(OC)c3)C2)cc(OC)c1O (stereo unspecified) |  |  |  |  |  | 0.5% | 44.54% | 34.36% | 20.6% |  |  |  | 
COc1cccc2c1C(=O)c1c(O)c3c(c(O)c1C2=O)C[C@@](O)(C(=O)CO)C[C@@H]3O[C@H]1C[C@H](N)[C@H](O)[C@H](C)O1 [DOXORUBICIN HYDROCHLORIDE] | 0.18 µM | 0.13 µM | 0.16 µM | 0.19 µM | 0.15 µM |  |  |  |  |  |  |  | 
COc1ccc(-c2cc(-c3cc(OC)c(OC)c(OC)c3)on2)cc1OCCCCOc1cc(C2NC(=O)c3ccccc3N2)ccc1OC (stereo unspecified) | > 100 µM | > 100 µM | 2.1 µM | > 100 µM | 0.15 µM |  |  |  |  |  |  |  | 
COc1ccc(C2NC(=O)c3ccccc3N2)cc1OCCCCOc1c(OC)cc(-c2cc(-c3cc(OC)c(OC)c(OC)c3)no2)cc1OC (stereo unspecified) | 2 µM | 0.18 µM | 2 µM | 26 µM | 25 µM |  |  |  |  |  |  |  | 
COc1cc(C2NC(=O)c3ccccc3N2)ccc1OCCCCOc1cc(C2CC(c3cc(OC)c(OC)c(OC)c3)=NO2)ccc1OC (stereo unspecified) | 22 µM | 0.15 µM | 2.8 µM | 30 µM | 0.18 µM |  |  |  |  |  |  |  | 
